This is an account of results in the array DNA melting data of Ke et al. (doi:10.1101/2024.01.08.574731).

A short description of series [1]: folding enthalpy; higher = less favourable; fluorescence melt of hairpins on a sequencing array, two-state fit. Conditions: sodium 0.088 M. A digest of the protocol: (§1)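 Folding enthalpy and melting temperature come from bootstrapped two-state fits to Cy3 fluorescence of library hairpins carrying annealed Cy3 and quencher oligos on a sequenced MiSeq flow cell. Imaging was done in 50 mM Na-HEPES pH 8.0, 25 mM NaCl, stepping by 2.5 °C up to 60 °C, and signals were normalised to pre-quench Cy3 and to control constructs. Results of four replicates were combined by inverse variance, and fitted temperatures were raised by 9.35 °C to match UV melts.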

A short description of series [2]: melting temperature; fluorescence melt of hairpins on a sequencing array, two-state fit, raised by 9.35 °C to match UV melts. Conditions: sodium 0.088 M. In a few lines:
as §1

For the sequence GACGCCGGAAACGGTGTC (((.(((....))).))), the folding enthalpy in series [1] was -45.9 kcal/mol. Moreover, the Tm in series [2] amounted to 63.9 °C.
Regarding GCACTGGGAAACCGGTGC ((((.((....)).)))), in series [1], the folding enthalpy is -44.1 kcal/mol. Further, the Tm in series [2] was 59.6 °C.
The matching figures for GTCTTAGCGAAAGCTGAC (((..(((....)))))): -14.9 kcal/mol and 39 °C.
The matching figures for ACGAGGAAACTCGT (((((....))))): -26 kcal/mol and 50.3 °C.
In the case of GATCGCGAAAGCGCAATC ((((((....)))..))), the folding enthalpy in series [1] was -7.96 kcal/mol. Besides, in series [2], the Tm stood at 23.1 °C.
The matching figures for GTATGCTCGAAAGAGTAC (((..(((....)))))): -10.5 kcal/mol and 26.7 °C.
The matching figures for GTGAGCGGAAACGCTTGC (..((((....))))..): -16.2 kcal/mol and 43.8 °C.
Turning to GGATTTACGAAAGTATCC (((..(((....)))))), the folding enthalpy in series [1] was -21 kcal/mol. For the same sequence, the Tm in series [2] was 31 °C.
The matching figures for GTGTCTCGAAAGAGCCAC (((.(((....))).))): -28.9 kcal/mol and 49.7 °C.
Take GATCACCACGGTGATC ((((((....)))))): the folding enthalpy in series [1] is -41.4 kcal/mol. Moreover, the Tm in series [2] was 62.9 °C.
The matching figures for GGACTCGAAAGAGAATCC ((((((....)))..))): -12.6 kcal/mol and 28.8 °C.
For the sequence GAGATTGGAAACAATTTC ((.((((....)))).)), the folding enthalpy in series [1] is -17.9 kcal/mol. Moreover, the Tm in series [2] was determined as 32.4 °C.
On the same counts, the results for GATCTGTCGCAGATC ((((((...)))))) are -24.5 kcal/mol and 48.5 °C.
On the same counts, the results for GGGTGCGAAAGCAATCCC ((((((....)))..))) are -21.8 kcal/mol and 50.6 °C.
The matching figures for GATCGCTAGTGCGATC ((((((....)))))): -35.2 kcal/mol and 67 °C.
As to TGCAGGAAACTGCA (((((....))))), in series [1], the folding enthalpy is -19.6 kcal/mol. Also, the Tm in series [2] was found to be 51.8 °C.
On the same counts, the results for GATCAAATGTTGATC ((((((...)))))) are -26.6 kcal/mol and 41.2 °C.
On the same counts, the results for GCAGTAACGAAAGTTTGC (((..(((....)))))) are -21.9 kcal/mol and 37.6 °C.
Regarding GGACGGGGAAACCCATCC (((.(((....))).))), in series [1], the folding enthalpy was -27.6 kcal/mol. In series [2], the Tm turned out to be 41.7 °C.
Turning to GCTATGCGAAAGCAATGC ((..(((....)))..)), the folding enthalpy in series [1] was -16.5 kcal/mol. In series [2], the Tm amounted to 47.7 °C.
On the same counts, the results for GTGGACGGAAACGTCTGC (..((((....))))..) are -15.8 kcal/mol and 49.2 °C.
The matching figures for GACTATGCGAAAGCAGTC (((..(((....)))))): -15.3 kcal/mol and 44 °C.
On the same counts, the results for GATCGACGATTCGATC ((((((....)))))) are -37.1 kcal/mol and 49.4 °C.
Regarding GATCATCCTGATGATC ((((((....)))))), in series [1], the folding enthalpy was -41.7 kcal/mol. In series [2], the Tm worked out at 54.5 °C.
The matching figures for GTTATACGAAAGTAAAAC (((.(((....))).))): -20.2 kcal/mol and 32.2 °C.
The matching figures for GATCTTTGCTAAGATC ((((((....)))))): -35.8 kcal/mol and 46 °C.
The matching figures for GGGTCCGGAAACGGACTC (.(((((....))))).): -15.2 kcal/mol and 61.3 °C.
GCTTCGGGAAACCAAAGC ((((.((....)).)))): in series [1], the folding enthalpy was -28.7 kcal/mol. In addition, the Tm in series [2] is 41.1 °C.
The matching figures for GCATCTCGAAAGAGCTGC (((.(((....))).))): -30.9 kcal/mol and 48.2 °C.
As to GATCTAAGATTAGATC ((((((....)))))), the folding enthalpy in series [1] is -32.1 kcal/mol. Further, in series [2], the Tm came out at 37.5 °C.
Consider GATGTCGGAAACGATATC (((.(((....))).))), for which the folding enthalpy in series [1] is -48.3 kcal/mol. Moreover, the Tm in series [2] was found to be 46.6 °C.
The matching figures for GATCCAGCTGTGGATC ((((((....)))))): -38.8 kcal/mol and 50.3 °C.
As to GGACGGACGAAAGTCTCC (((..(((....)))))), the folding enthalpy in series [1] was -13.2 kcal/mol. For the same sequence, in series [2], the Tm was 30.5 °C.
On the same counts, the results for GTCTCCGGAAACGAAGAC ((((.((....)).)))) are -25.9 kcal/mol and 41.9 °C.
Take CGGCCGGAAACGGTCCG ((((((....))).))): in series [1], the folding enthalpy is -32 kcal/mol. In series [2], the Tm is 57.7 °C.
The matching figures for GCATGCGAAAGCAGCTGC ((((((....)))..))): -17.9 kcal/mol and 54 °C.
On the same counts, the results for GCGGGATCCCGC ((((....)))) are -41.9 kcal/mol and 59.3 °C.
As to GCTTTACGAAAGTACAGC (((.(((....))).))), the folding enthalpy in series [1] is -28.6 kcal/mol. In addition, the Tm in series [2] stood at 44.8 °C.
In the case of GATCCGGAATCGGATC ((((((....)))))), the folding enthalpy in series [1] was -45.2 kcal/mol. Also, the Tm in series [2] was found to be 62 °C.
The matching figures for GTATGAGGAAACTTATAC ((((.((....)).)))): -25.7 kcal/mol and 31.2 °C.
On the same counts, the results for GATCGGCAAACCGATC ((((((....)))))) are -36.1 kcal/mol and 56.5 °C.
On the same counts, the results for GGTCCGCGAAAGCGCACC (((.(((....))).))) are -20.9 kcal/mol and 48.3 °C.
Turning to GATCCCTGTGGGGATC ((((((....)))))), the folding enthalpy in series [1] is -41.6 kcal/mol. The Tm in series [2] is 65.3 °C.
On the same counts, the results for GTTGTTGGAAACAACGAC ((.((((....)))).)) are -18.6 kcal/mol and 55.9 °C.
The matching figures for GCCGGGCGAAAGCTTGGC (((..((....))..))): -24.4 kcal/mol and 65.3 °C.
On the same counts, the results for GCGAGTCGTCGC ((((....)))) are -22.3 kcal/mol and 53.1 °C.
Regarding CGGTTCGGAAACGATCCG (((.(((....))).))), in series [1], the folding enthalpy was -36 kcal/mol. Moreover, the Tm in series [2] was 51 °C.
On the same counts, the results for GCCAGTGGAAACACTGAC (.(((((....))))).) are -15.8 kcal/mol and 46.1 °C.
The matching figures for GGCCCTACGAAAGTAGCC (((..(((....)))))): -15.3 kcal/mol and 31 °C.
On the same counts, the results for GCGGCACCGAAAGGTCGC (((..(((....)))))) are -21.1 kcal/mol and 54.4 °C.
In the case of GGTTGGGGAAACCCGACC (((.(((....))).))), the folding enthalpy in series [1] was -32.4 kcal/mol. In addition, in series [2], the Tm was determined as 56.7 °C.
On the same counts, the results for GATCTAGGGCTAGATC ((((((....)))))) are -32.9 kcal/mol and 43.5 °C.
On the same counts, the results for CGTTTCGGAAACGACACG (((.(((....))).))) are -29.6 kcal/mol and 44.8 °C.
On the same counts, the results for GATCATTTTAATGATC ((((((....)))))) are -53.2 kcal/mol and 53.6 °C.
Take GGATGGCCGAAAGGCTCC (((..(((....)))))): in series [1], the folding enthalpy was -11.6 kcal/mol. The Tm in series [2] is 37.3 °C.
On the same counts, the results for GATCTATAGGTAGATC ((((((....)))))) are -32.8 kcal/mol and 42.2 °C.
The matching figures for GAGAATGGAAACGTTCTC (((((.(....).))))): -33.9 kcal/mol and 42.9 °C.
The matching figures for GTGTACGAAAGTATACAC ((((((....)))..))): -22 kcal/mol and 44.9 °C.
Consider GATTGTGGAAACATAATC ((((.((....)).)))), for which, in series [1], the folding enthalpy was -27.3 kcal/mol. Also, the Tm in series [2] amounted to 36.1 °C.
The matching figures for GATCGGATTCCCGATC ((((((....)))))): -36 kcal/mol and 55.5 °C.
Take GCGAAAGCTCGC ((((....)))): in series [1], the folding enthalpy is -11 kcal/mol. Moreover, the Tm in series [2] amounted to 56.8 °C.
The matching figures for GACTCCGGAAACGGAATC ((.((((....)))).)): -19.1 kcal/mol and 36.4 °C.
As to GCCGAACGAAAGTTGGGC (((.(((....))).))), the folding enthalpy in series [1] was -38.8 kcal/mol. Also, the Tm in series [2] came out at 58.5 °C.
The matching figures for CGCTCGGAAACGAGTGCG ((((((....)))..))): -15.8 kcal/mol and 44.9 °C.
The matching figures for GCACAAACGAAAGTTTGC (((..(((....)))))): -11.2 kcal/mol and 39.7 °C.
The matching figures for GTTACCGAAAGGTACAAC ((((((....)))..))): -10.9 kcal/mol and 31.2 °C.
For the sequence GATCAATGCTTTGATC ((((((....)))))), the folding enthalpy in series [1] was -39.7 kcal/mol. Moreover, the Tm in series [2] was 47.5 °C.
On the same counts, the results for GCGATAGTTCGC ((((....)))) are -21.8 kcal/mol and 50.4 °C.
The matching figures for GGTAGGGAAACCTACC ((((((....)))))): -38.5 kcal/mol and 54.6 °C.
On the same counts, the results for GGTCGGACGAAAGTCACC (((..(((....)))))) are -12.7 kcal/mol and 30.6 °C.
For GTATACGAAAGTAGATAC ((((((....)))..))), the folding enthalpy in series [1] is -10.1 kcal/mol. The Tm in series [2] stood at 24.9 °C.
On the same counts, the results for GCCATTACGAAAGTAGGC (((..(((....)))))) are -25.6 kcal/mol and 42.2 °C.
The matching figures for GTACTCGAAAGAGGCTAC ((((((....)))..))): -14.3 kcal/mol and 37.4 °C.
On the same counts, the results for GATCCGAGCTCGGATC ((((((....)))))) are -37.3 kcal/mol and 63 °C.
